The record followed here is ChEMBL document CHEMBL2331347, “Biselectivity of isoDGR peptides for fibronectin binding integrin subtypes α5β1 and αvβ6: conformational control through flanking amino acids” (J Med Chem, 2013).

Each structure is given as a SMILES string.

The target in experiment [1] is Integrin alpha-5/beta-1 (Homo sapiens, UniProt P05556+P08648). The experiment can be described thus: Inhibition of fibronectin binding to human Integrin alpha5beta1 receptor by competitive ELISA. Type of experiment: protein-complex assay. The essentials: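 Plates coated overnight at 4 °C with 0.5 μg/mL fibronectin at pH 9.6, then blocked with 1% BSA in Tris buffer containing Ca, Mg and Mn. Soluble human α5β1 (1.0 μg/mL final) and inhibitor (0.00013−10 μM final) incubated 1 h at RT. Bound integrin detected with anti-CD49e and peroxidase secondary antibody, A450. Duplicates; IC50 taken as the inflection point of the inhibition curve.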
In general terms: In an ELISA, binding on a coated surface is turned into a signal by an enzyme label.

Experiment [2] concerns the target Integrin alpha-V/beta-3 (Homo sapiens, UniProt P05106+P06756). The experiment can be described thus: Inhibition of vitronectin binding to Integrin alphaVbeta3 receptor (unknown origin) by competitive ELISA. Type of experiment: protein-complex assay.
In experiment [3] the target is Integrin alpha-IIb/beta-3 (Homo sapiens, UniProt P05106+P08514). The experiment can be described thus: Inhibition of fibrinogen binding to Integrin alpha2bbeta3 receptor (unknown origin) by competitive ELISA. Type of experiment: protein-complex assay.
Experiment [4] addresses Integrin alpha-V/beta-5 (Homo sapiens, UniProt P06756+P18084). The experiment can be described thus: Inhibition of vitronectin binding to Integrin alphaVbeta5 receptor (unknown origin) by competitive ELISA. Type of experiment: protein-complex assay.
Experiment [5] addresses Integrin alpha-V/beta-6 (Homo sapiens, UniProt P06756+P18564). The experiment can be described thus: Inhibition of latency-associated peptide binding to Integrin alphaVbeta6 receptor (unknown origin) by competitive ELISA. It counts as protein-complex assay. The essentials: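 LAP coated at 0.4 μg/mL; soluble αvβ6 at 0.25 μg/mL final, mixed with serially diluted inhibitor. Bound integrin detected with anti-human αv antibody (1:500), then peroxidase secondary antibody (2.0 μg/mL), A450. Blocking, washing and curve analysis as for the α5β1 ELISA; IC50 from the inflection point.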

Experiment [6] is described as follows: Induction of focal adhesions formation in rat REF52 cells plated on 68 nm nanopatterned surfaces assessed as axial ratio after 4 hrs post cells plating by immunofluorescence microscopy. It counts as functional. The essentials:
(§1)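 REF52 rat embryonic fibroblasts (grown in DMEM with 10% FBS, 37 °C, 5% CO2) trypsinized and plated at 150 cells/mm2 in DMEM with 1% FBS on passivated gold nanopatterns (68 ± 9 nm spacing) functionalized with 25 μM peptide for 1 h. Fixed after 4 or 24 h, immunostained for paxillin, with phalloidin for actin and DAPI for nuclei, imaged at 63×.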

Experiment [7] in a line: Induction of focal adhesions formation in rat REF52 cells plated on 68 nm nanopatterned surfaces assessed as focal adhesion area width after 24 hrs post cells plating by immunofluorescence microscopy. Type of experiment: functional. The method, boiled down:
as §1

Experiment [8] in a line: Induction of focal adhesions formation in rat REF52 cells plated on 68 nm nanopatterned surfaces assessed as focal adhesion total area/cell area ratio after 4 hrs post cells plating by immunofluorescence microscopy. It counts as functional. The method, boiled down:
as §1

The nature of experiment [9]: Induction of focal adhesions formation in rat REF52 cells plated on 68 nm nanopatterned surfaces assessed as focal adhesion area length after 4 hrs post cells plating by immunofluorescence microscopy. It counts as functional. The essentials: as §1
A short description of experiment [10]: Induction of focal adhesions formation in rat REF52 cells plated on 68 nm nanopatterned surfaces assessed as axial ratio after 24 hrs post cells plating by immunofluorescence microscopy. Type of experiment: functional. The essentials: as §1
A short description of experiment [11]: Induction of focal adhesions formation in rat REF52 cells plated on 68 nm nanopatterned surfaces assessed as focal adhesion total area/cell area ratio after 24 hrs post cells plating by immunofluorescence microscopy. It counts as functional. The essentials: as §1
Experiment [12] can be described thus: Induction of focal adhesions formation in rat REF52 cells plated on 68 nm nanopatterned surfaces assessed as focal adhesion area length after 24 hrs post cells plating by immunofluorescence microscopy. Type of experiment: functional. The method, boiled down: as §1
Experiment [13] can be described thus: Induction of focal adhesions formation in rat REF52 cells plated on 68 nm nanopatterned surfaces assessed as focal adhesion area after 24 hrs post cells plating by immunofluorescence microscopy. It counts as functional. The method, boiled down: as §1
Experiment [14] is described as follows: Induction of focal adhesions formation in rat REF52 cells plated on 68 nm nanopatterned surfaces assessed as focal adhesion area after 4 hrs post cells plating by immunofluorescence microscopy. Type of experiment: functional. The method, boiled down: as §1
Experiment [15] in a line: Induction of focal adhesions formation in rat REF52 cells plated on 68 nm nanopatterned surfaces assessed as focal adhesion area width after 4 hrs post cells plating by immunofluorescence microscopy. Type of experiment: functional. The essentials: as §1

In general, IC50 refers to the concentration that gives 50% inhibition. With `N=C(N)NCCC[C@@H]1NC(=O)CNC(=O)C[C@@H](C(=O)O)NC(=O)[C@@H](c2ccccc2)NC(=O)[C@H]2CCCN2C1=O`, the results for the concentration for half-maximal inhibition (IC50) in experiment [1] and in experiment [2] were 7 nM and greater than 10000 nM, respectively.
Consider `NC(N)=NCCC[C@@H]1NC(=O)CNC(=O)C[C@@H](C(=O)O)NC(=O)[C@@H](c2ccccc2)NC(=O)[C@@H]2CCCN2C1=O`, for which the values for the IC50 in [1] and in experiment [2] were 111 nM and 675 nM, respectively.
For `NC(N)=NCCC[C@@H]1NC(=O)CNC(=O)C[C@@H](C(=O)O)NC(=O)[C@@H](c2ccccc2)NC(=O)[C@@H](Cc2ccc(O)cc2)NC1=O` the same measures were 8.7 nM and greater than 10000 nM.
For the compound `N=C(N)NCCC[C@@H]1NC(=O)CNC(=O)C[C@@H](C(=O)O)NC(=O)[C@@H](c2ccccc2)NC(=O)[C@@H](CCCCN)NC1=O`, the IC50 in experiment [3] was greater than 10000 nM; in experiment [4], greater than 10000 nM; in experiment [5] it was 19 nM; in experiment [1], 8.7 nM; in [2], greater than 10000 nM.
Consider `NC(N)=NCCC[C@@H]1NC(=O)CNC(=O)C[C@@H](C(=O)O)NC(=O)[C@@H](c2ccccc2)NC(=O)[C@@H](Cc2c[nH]c3ccccc23)NC1=O`, for which the 50% inhibitory concentration (IC50) in experiment [3] is greater than 10000 nM; in experiment [4], greater than 10000 nM; in [5] it was 92 nM; in experiment [1], 5.5 nM; in [2] it was greater than 10000 nM.
In the case of `NCCCC[C@@H]1NC(=O)[C@H](CCCN=C(N)N)NC(=O)CNC(=O)C[C@@H](C(=O)O)NC(=O)[C@@H](c2ccccc2)NC1=O`, the half-maximal inhibitory concentration (IC50) in experiment [3] was greater than 10000 nM; in experiment [4], greater than 10000 nM; in experiment [5], 140 nM; in experiment [1], 94 nM; in [2], 516 nM.
For the compound `NC(N)=NCCC[C@@H]1NC(=O)CNC(=O)C[C@@H](C(=O)O)NC(=O)[C@@H](c2ccccc2)NC(=O)[C@H](CCC(=O)O)NC1=O`, the concentration for half-maximal inhibition (IC50) in experiment [1] is 92 nM; in experiment [2] it was 3870 nM.
For `CC(C)[C@@H]1NC(=O)[C@H](CCCN=C(N)N)NC(=O)CNC(=O)C[C@@H](C(=O)O)NC(=O)[C@@H](c2ccccc2)NC1=O` the same measures were 115 nM and 576 nM.
`NC(N)=NCCC[C@@H]1NC(=O)CNC(=O)C[C@@H](C(=O)O)NC(=O)[C@@H](c2ccccc2)NC(=O)[C@H](Cc2c[nH]c3ccccc23)NC1=O`: the 50% inhibitory concentration (IC50) in [1] is 72 nM; in experiment [2] it was greater than 10000 nM.
For `NC(N)=NCCC[C@@H]1NC(=O)CNC(=O)C[C@@H](C(=O)O)NC(=O)[C@@H](c2ccccc2)NC(=O)[C@H](Cc2ccc(O)cc2)NC1=O` the same measures were 39 nM and greater than 10000 nM.
On to `N=C(N)NCCC[C@@H]1NC(=O)[C@H](CCCCN)NC(=O)[C@@H](Cc2ccccc2)NC(=O)[C@H](CC(=O)O)NC(=O)CNC1=O`, for which the IC50 was greater than 10000 nM in experiment [3], 310 nM in experiment [4], 68 nM in [5] and 133 nM in experiment [1].
For `N=C(N)NCCC[C@@H]1NC(=O)CNC(=O)C[C@@H](C(=O)O)NC(=O)[C@@H](c2ccccc2)NC(=O)CNC1=O`, the half-maximal inhibitory concentration (IC50) in experiment [3] was greater than 10000 nM; in [4], greater than 10000 nM; in experiment [5], 106 nM; in experiment [1], 19 nM; in experiment [2], greater than 1000 nM.
Turning to `NC(N)=NCCC[C@@H]1NC(=O)CNC(=O)C[C@@H](C(=O)O)NC(=O)[C@@H](c2ccccc2)NC(=O)[C@@H](CCC(=O)O)NC1=O`, the IC50 in experiment [1] is 11 nM; in [2], greater than 10000 nM.
For `N=C(N)NCCC[C@@H]1NC(=O)CNC(=O)C[C@@H](C(=O)O)NC(=O)[C@@H](c2ccccc2)NC(=O)[C@@H](CCCCNC(=O)CCSCCOCCOCCOCCOCCOCCOCCO)NC1=O`, the Ratio in experiment [6] stood at 6.01; in experiment [8], 0.07; in [10], 4.68; in experiment [11] it was 0.079. For the same compound, the Activity in experiment [7] stood at 0.9 um; in [9], 2.92 um; in [12], 3.94 um; in experiment [13], 2.61 um2; in experiment [14], 1.24 um2; in [15] it was 0.51 um. For the same compound, the 50% inhibitory concentration (IC50) in [1] is 27 nM; in experiment [2], greater than 10000 nM.
Consider `Cc1ccnc(NCCCC(=O)NCC(=O)NC(CC(=O)O)c2ccc(-c3cccc4ccccc34)cc2)c1` (stereo unspecified), for which the 50% inhibitory concentration (IC50) in experiment [3] was greater than 10000 nM; in experiment [4], greater than 10000 nM; in experiment [5], 4 nM; in [1], 2810 nM; in experiment [2], greater than 10000 nM.
As for `N=C(N)NCCC[C@@H]1NC(=O)[C@H](CCCCNC(=O)CCSCCOCCOCCOCCOCCOCCOCCO)NC(=O)[C@@H](Cc2ccccc2)NC(=O)[C@H](CC(=O)O)NC(=O)CNC1=O`, the Ratio was determined as 3.24 in [6], 0.093 in [8], 3.42 in experiment [10] and 0.076 in [11]. For the same compound, the Activity in experiment [7] came to 1.31 um; in experiment [9], 3.78 um; in experiment [12] it was 4.17 um; in experiment [13], 4.12 um2; in experiment [14], 3.4 um2; in experiment [15] it was 1.25 um. Besides, the half-maximal inhibitory concentration (IC50) came to 197 nM in [1] and 13.6 nM in [2].
Consider `CC(C)[C@H]1NC(=O)[C@H](CCCN=C(N)N)NC(=O)CNC(=O)C[C@@H](C(=O)O)NC(=O)[C@@H](c2ccccc2)NC1=O`, for which the IC50 is 7.3 nM in experiment [1] and greater than 10000 nM in experiment [2].
